Assays:
[1] = test system: Mus musculus; experiment: Percent anticonvulsant activity against pentylenetetrazole (PTZ)-induced attacks at 10 mg/kg peroral dose; assay type: functional; conditions: route oral
Summary of the method: (§1)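 Male CD-1 mice dosed po in 1% carboxymethylcellulose, 30 min before PTZ (90 mg/kg sc, in 0.9% saline). Occurrence of clonic generalized convulsions noted over 30 min; χ² analysis vs control mice.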

[2] = test system: Mus musculus; experiment: Motor coordination of mouse as number of falls in 30 sec was reported after 10 mg/kg peroral dose using rotarod test; assay type: functional; conditions: route oral
Summary of the method: (§2)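 Male CD-1 mice are dosed po in 1% CMC (flumazenil ip). Falls from a rota rod turning at 24 rpm are counted over 30 s, 25 min after drug administration, and compared with vehicle-treated mice. Means ± SEM.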

[3] = test system: Mus musculus; experiment: Anxiolytic activity in mice using light-dark box and % time spent in light was reported at 10 mg/kg peroral dose; assay type: functional; conditions: route oral
Summary of the method: (§3)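 Male CD-1 mice (22–24 g) given drug po in 1% carboxymethylcellulose (10 mL/kg). Each mouse placed in the centre of the lighted area facing away from the dark compartment and allowed to explore for 5 min; time spent in the illuminated side and number of transfers between compartments recorded. Tests run between 10:00 and 15:00.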

[4] = test system: Mus musculus; experiment: Anxiolytic activity in mice using light-dark box and no. of transfers between compartments were reported at 10 mg/kg peroral dose; assay type: functional; conditions: route oral; summary of the method: as §3
[5] = test system: Mus musculus; experiment: Motor coordination of mouse as number of falls in 30 sec was reported after 30 mg/kg peroral dose using rotarod test; assay type: functional; conditions: route oral
Summary of the method: (§4)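 Male CD-1 mice dosed po (suspension in 1% carboxymethylcellulose, 10 mL/kg). Rota rod turning at 24 rpm; falls from the rod counted over 30 s, 25 min after drug administration.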

[6] = test system: Mus musculus; experiment: Percent anticonvulsant activity against pentylenetetrazole (PTZ)-induced attacks at 30 mg/kg peroral dose; assay type: functional; conditions: route oral; summary of the method: as §1
[7] = test system: Mus musculus; experiment: Anxiolytic activity in mice using light-dark box and % time spent in light was reported at 3 mg/kg peroral dose; assay type: functional; conditions: route oral; summary of the method: as §3
[8] = target: GABA-A receptor; anion channel; set-up: species or system Bos taurus
[9] = test system: Mus musculus; experiment: Percent anticonvulsant activity against pentylenetetrazole (PTZ)-induced attacks at 3 mg/kg peroral dose; assay type: functional; conditions: route oral; summary of the method: as §1
[10] = test system: Mus musculus; experiment: Motor coordination of mouse as number of falls in 30 sec was reported after 3 mg/kg peroral dose using rotarod test; assay type: functional; conditions: route oral; summary of the method: as §4
[11] = test system: Mus musculus; experiment: Anxiolytic activity in mice using light-dark box and no. of transfers between compartments were reported at 3 mg/kg peroral dose; assay type: functional; conditions: route oral; summary of the method: as §3
[12] = target: GABA-A receptor; anion channel (Homo sapiens) (UniProt P14867+P47870+P18507+P28472+P48169+Q99928+Q9UN88+P34903+O00591+O14764+Q8N1C3+P18505+P78334+P47869+P31644+Q16445); experiment: Percent inhibition [3H]Ro-151788 binding to Benzodiazepine receptor from bovine brain membrane at 10 uM; conditions: Bos taurus, target entry is the homologue from another species
[13] = Displacement of [3H]-Ro-15-1788 from rat GABA-A receptor alpha-2-beta-2-gamma-2 subunits expressed in HEK293 cells; assay type: cell-based
Summary of the method: (§5)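 Recombinant rat GABA-A subtypes are stably expressed in HEK293 cells grown in MEM/EBSS with 10% FCS at 37 °C. Membranes are made in 10 mM potassium phosphate pH 7.4 and resuspended with 100 mM KCl. Incubation uses 1–2 nM [3H]Ro15-1788 with compound at 10^-9–10^-5 M (≥6 concentrations), 1 h at 4 °C. […] Ki comes from Cheng–Prusoff, n=5, in triplicate.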

[14] = test system: Mus musculus; experiment: Percent anticonvulsant activity against pentylenetetrazole (PTZ)-induced attacks at 1 mg/kg peroral dose; assay type: functional; conditions: route oral
Summary of the method: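 Male CD-1 mice are dosed po in 1% CMC (flumazenil ip). PTZ (90 mg/kg sc, in 0.9% saline) is injected 30 min later. Clonic generalized convulsions are scored over 30 min, with % protection compared with controls by χ2 analysis.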

[15] = Anticonvulsant activity electroshock induced convulsions and % lethality obtained at dose of 10 mg/kg; conditions: mouse, in vivo
[16] = Displacement of [3H]Ro-151788 from rat GABA-A receptor alpha-5-beta-3-gamma-2 subunits expressed in HEK293 cells; assay type: cell-based; summary of the method: as §5
[17] = test system: Mus musculus; experiment: Anxiolytic activity in mice using light-dark box and no. of transfers between compartments were reported at 0.3 mg/kg peroral dose; assay type: functional; conditions: route oral
Summary of the method: (§6)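 Light-dark box in male CD-1 mice. Ligands are given po in 1% CMC, flumazenil ip. Each mouse is placed in the centre of the lit area facing away from the dark one and explores for 5 min. Time in the illuminated side and number of transfers between compartments are recorded. Means ± SEM.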

[18] = test system: Mus musculus; experiment: Motor coordination of mouse as number of falls in 30 sec was reported after 0.3 mg/kg peroral dose using rotarod test; assay type: functional; conditions: route oral; summary of the method: as §2
[19] = test system: Mus musculus; experiment: Anxiolytic activity in mice using light-dark box and % time spent in light was reported at 1 mg/kg peroral dose; assay type: functional; conditions: route oral; summary of the method: as §6
[20] = test system: Mus musculus; experiment: Anxiolytic activity in mice using light-dark box and no. of transfers between compartments were reported at 1 mg/kg peroral dose; assay type: functional; conditions: route oral; summary of the method: as §6
[21] = test system: Mus musculus; experiment: Motor coordination of mouse as number of falls in 30 sec was reported after 1 mg/kg peroral dose using rotarod test; assay type: functional; conditions: route oral; summary of the method: as §2
[22] = test system: Mus musculus; experiment: Anxiolytic activity in mice using light-dark box and no. of transfers between compartments were reported at 100 mg/kg peroral dose; assay type: functional; conditions: route oral; summary of the method: as §3
[23] = test system: Mus musculus; experiment: Anxiolytic activity in mice using light-dark box and % time spent in light was reported at 100 mg/kg peroral dose; assay type: functional; conditions: route oral; summary of the method: as §3
[24] = test system: Mus musculus; experiment: Percent anticonvulsant activity against pentylenetetrazole (PTZ)-induced attacks at 100 mg/kg peroral dose; assay type: functional; conditions: route oral; summary of the method: as §1
[25] = test system: Mus musculus; experiment: Anxiolytic activity in mice using light-dark box and % time spent in light was reported at 30 mg/kg peroral dose; assay type: functional; conditions: route oral; summary of the method: as §3
[26] = test system: Mus musculus; experiment: Anxiolytic activity in mice using light-dark box and no. of transfers between compartments were reported at 30 mg/kg peroral dose; assay type: functional; conditions: route oral; summary of the method: as §3
[27] = test system: Mus musculus; experiment: Motor coordination of mouse as number of falls in 30 sec was reported after 100 mg/kg peroral dose using rotarod test; assay type: functional; conditions: route oral; summary of the method: as §4
[28] = test system: Mus musculus; experiment: Motor coordination of mouse as number of falls in […] was reported after 10 mg/kg peroral dose using rotarod test; assay type: functional; conditions: route oral

CN1C(=O)CN=C(c2ccccc2)c2cc(Cl)ccc21.O=C(OCc1ccsc1)c1cnn2c1n[n+]([O-])c1ccc(Cl)cc12
Activity [1]: 100%
No. of falls [2]: 0.55
Activity [3]: 149.16%
No. of transfers [4]: 27.9

O=C(OCc1ccsc1)c1cnn2c1n[n+]([O-])c1ccc(Cl)cc12 [listing 1 of 2 here]
Activity [1]: 18.2%
No. of falls [5]: 0.27
Activity [6]: 9%
Activity [7]: 110.3%
Ki [8]: 13.3 nM
No. of falls [2]: 0.36
Activity [9]: 30%
Activity [3]: 91.84%
No. of falls [10]: 0.2
No. of transfers [4]: 16
No. of transfers [11]: 15.7

O=C(OCc1ccoc1)c1cnn2c1n[n+]([O-])c1ccc(Cl)cc12 [listing 1 of 2 here]
inhibition [12]: 96%

O=C(OCc1ccncc1)c1cnn2c1n[n+]([O-])c1ccc(Cl)cc12
Ki [8]: 44 nM
inhibition [12]: 100%

CN1C(=O)CN=C(c2ccccc2)c2cc(Cl)ccc21 [DIAZEPAM]
Ki [13]: 7.8 nM
Activity [14]: 93.8%
mortality [15]: 0%
Activity [7]: 243.2%
Ki [16]: 9.8 nM
No. of transfers [17]: 22
Activity [9]: 100%
No. of falls [18]: 0.39
No. of falls [10]: 1.6
Activity [19]: 159.3%
No. of transfers [11]: 16.5
No. of transfers [20]: 23.2
No. of falls [21]: 0.78

COc1ccccc1COC(=O)c1cnn2c1nnc1ccc(Cl)cc12
Ki [8]: 1.7 nM
inhibition [12]: 97%

CCOC(=O)c1ncn2c1CN(C)C(=O)c1cc(F)ccc1-2.O=C(OCc1cccs1)c1cnn2c1n[n+]([O-])c1ccc(Cl)cc12
No. of transfers [22]: 23
Activity [23]: 124.08%

CC(OC(=O)c1cnn2c1n[n+]([O-])c1ccc(Cl)cc12)c1ccccc1 (configuration not stated)
Ki [8]: 138 nM
inhibition [12]: 95%

COc1ccccc1COC(=O)C1C=NN2c3cc(Cl)ccc3[N+]([O-])=NC12 (configuration not stated)
Ki [8]: 1 nM
inhibition [12]: 100%

O=C(OCc1cccs1)c1cnn2c1nnc1ccc(Cl)cc12
Ki [8]: 6.26 nM
inhibition [12]: 96%

O=C(Cc1cnn2c1n[n+]([O-])c1ccc(Cl)cc12)OCc1ccsc1
inhibition [12]: 45%

CN1C(=O)CN=C(c2ccccc2)c2cc(Cl)ccc21.O=C(OCc1ccco1)c1cnn2c1n[n+]([O-])c1ccc(Cl)cc12
Activity [1]: 88.9%
No. of falls [2]: 1.55
Activity [3]: 142.02%
No. of transfers [4]: 27.1

O=C(OCc1ccoc1)c1cnn2c1n[n+]([O-])c1ccc(Cl)cc12 [listing 2 of 2 here]
Activity [1]: 20%
Activity [24]: 36.4%
Activity [25]: 132.27%
No. of falls [5]: 0.1
Activity [6]: 30%
No. of transfers [26]: 20.4
No. of transfers [22]: 19.7
No. of falls [27]: 0.18
Ki [8]: 11.4 nM
No. of falls [2]: 0.2
Activity [9]: 0%
Activity [3]: 118.95%
Activity [23]: 127.18%
No. of falls [10]: 0.14
No. of transfers [4]: 16.57

Cc1ccc(-c2nc3ccc(C)cn3c2CC(=O)N(C)C)cc1 [ZOLPIDEM]
Ki [16]: > 1000 nM

CCOC(=O)Cc1cnn2c1n[n+]([O-])c1ccc(Cl)cc12
inhibition [12]: 53%

COc1ccccc1OC(=O)CC1C=NN2c3cc(Cl)ccc3[N+]([O-])=NC12 (configuration not stated)
Ki [8]: 171 nM
inhibition [12]: 88%

Cc1ccccc1OC(=O)CC1C=NN2c3cc(Cl)ccc3[N+]([O-])=NC12 (configuration not stated)
inhibition [12]: 70%

O=C(CC1C=NN2c3cc(Cl)ccc3[N+]([O-])=NC12)Oc1ccccc1Cl (configuration not stated)
Ki [8]: 489 nM
inhibition [12]: 87%

CC(C)OC(=O)c1cnn2c1n[n+]([O-])c1ccc(Cl)cc12
Ki [8]: 272 nM
inhibition [12]: 97%

O=C(Cc1cnn2c1n[n+]([O-])c1ccc(Cl)cc12)OCc1ccccc1
inhibition [12]: 32%

CN1C(=O)CN=C(c2ccccc2)c2cc(Cl)ccc21.O=C(OCc1ccoc1)c1cnn2c1n[n+]([O-])c1ccc(Cl)cc12
Activity [1]: 88.9%
No. of falls [2]: 0.44

O=C(OCc1ccsc1)c1cnn2c1n[n+]([O-])c1ccc(Cl)cc12 [listing 2 of 2 here]
inhibition [12]: 97%

O=C(OCc1cccs1)c1cnn2c1n[n+]([O-])c1ccc(Cl)cc12
inhibition [12]: 93%

CCOC(=O)c1ncn2c1CN(C)C(=O)c1cc(F)ccc1-2.CN1C(=O)CN=C(c2ccccc2)c2cc(Cl)ccc21
Activity [24]: 20%
Activity [25]: 154.8%
No. of transfers [26]: 23
No. of transfers [22]: 15.6
No. of falls [27]: 0.4
Activity [23]: 107%

O=C(OCC1CCOC1)c1cnn2c1n[n+]([O-])c1ccc(Cl)cc12 (configuration not stated)
Ki [8]: 680 nM
inhibition [12]: 85%

CN1C(=O)CN=C(c2ccccc2)c2cc(Cl)ccc21.O=C(OCc1cccs1)c1cnn2c1n[n+]([O-])c1ccc(Cl)cc12
Activity [9]: 50%
No. of falls [10]: 0.3

O=C(Cc1cnn2c1n[n+]([O-])c1ccc(Cl)cc12)OCc1cccs1
inhibition [12]: 35%

O=C(OCc1ccco1)c1cnn2c1n[n+]([O-])c1ccc(Cl)cc12 [listing 1 of 2 here]
inhibition [12]: 100%

COc1ccccc1COC(=O)Cc1cnn2c1n[n+]([O-])c1ccc(Cl)cc12
inhibition [12]: 50%

O=C(Cc1cnn2c1n[n+]([O-])c1ccc(Cl)cc12)Oc1ccccc1
inhibition [12]: 79%

O=C(OCc1ccco1)c1cnn2c1n[n+]([O-])c1ccc(Cl)cc12 [listing 2 of 2 here]
Activity [1]: 27.3%
Activity [24]: 27.3%
Activity [25]: 125.02%
No. of falls [5]: 0.08
Activity [6]: 7.7%
No. of transfers [26]: 18.6
No. of transfers [22]: 14
No. of falls [27]: 0.45
Ki [8]: 24.4 nM
Activity [3]: 96.8%
Activity [23]: 96.16%
No. of transfers [4]: 15.71
No. of falls [28]: 0.27
